# Rows were chosen to be rich in hits. Some 4.9% of all compounds tested hit in one or more screens of this group.
# STAT1 blocker: inhibitors of IFN-gamma induced STAT1 signaling; 0.35% of 200,000 active; AID 920; NIH 3T3 STAT1-luciferase reporter, luminescence; inhibition, % at 5.5 µM;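 active means inhibition above a set limit, the mean inhibition across all tested compounds plus 3 SD, cut at about 34% in these data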;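 further: 0% = IFN-gamma with DMSO and 100% = IFN-gamma with 300 µM nifuroxazide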
# STAT3 act-1: STAT3 signaling activation. AID 871. 0.91% of 190,000 active. U3A cells, IL-6 STAT3-luciferase reporter, luminescence; 100% = signal with IL-6 EC80 alone. activation (% of control), % at 5.6 µM;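 active means activation above the screen-wide mean of compound activation plus 3 SD, cut at about 130% in these data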;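 further: 0% = background luminescence of wells with medium and substrate only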
#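 Test system: Human STAT1-deficient U3A cells with stable STAT3-luciferase reporter | Also added: Interleukin-6, 33 ng/mL | Timing: Compound pre-incubation 1 h before IL-6, then 6 h stimulation at 37 °C | Technique: Luciferase reporter luminescence | Read-out: Percent of IL-6-only median luminescence | Benchmarks: IL-6-only wells as 100% reference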
# APP 5'UTR act: APP 5'UTR luciferase reporter activation; SH-SY5Y APP 5'UTR luciferase reporter, luminescence; zero percent = DMSO vehicle wells; activation, % at 2 µM; 1% of 190,000 active; AID 1276;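 active means activation above a set limit, based on mean plus 3 SD of controls, cut at about 140% in these data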
# STAT1 act-1: STAT1 signaling activation | activation (% of control), % at 5.5 µM | NIH 3T3 STAT1-luciferase reporter, IFN-gamma, luminescence; 100% = IFN-gamma alone, no compound | AID 932 | 2.6% of 200,000 active;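 active means activation above the screen-wide mean activation plus 3 SD, cut at about 130% in these data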;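 further: raw ratio to IFN-gamma control signal so 100% means no change and 0% no light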
# NF-kB expr up: raises NF-kB expression in human neuronal cells; NF-kB reporter expression; hits give high values; fold change at 12.5 µM; 1.6% of 190,000 active; AID 1239; in the data active means fold change above about 3.3
# STAT3 blocker: inhibitors of IL-6 induced STAT3 signaling. U3A cells, IL-6 STAT3-luciferase reporter, luminescence; host cell line lacks STAT1. inhibition, % at 5.5 µM. 0.89% of 190,000 active. AID 862;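 active means inhibition above the mean inhibition across all screened compounds plus 3 SD, cut at about 44% in these data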;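 further: 0% = DMSO only wells and 100% = 100 µM nifuroxazide control wells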
# STAT3 act-2: confirmation of STAT3 signaling activators | U3A STAT3-luciferase reporter, IL-6 potentiation, luminescence; U3A cells lack STAT1; 100 means same as IL-6 alone | shares compounds with STAT3 act-1 | potentiation (% of control), % at 5.7 µM | 64% of 1,200 active;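 active means percent activation of the STAT3 luciferase reporter above a set limit taken from the earlier primary screen, cut at about 130% in these data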;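 further: 0% = background signal of medium plus substrate and 100% = median of IL-6 with DMSO wells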
# NFkB act STAT3ct: counter-screen for STAT3 activators: NF-kappaB activation; shares compounds with STAT3 act-1; human cells, NF-kappaB reporter activation; activation (% of control), % at 5.7 µM; 11% of 1,200 active; AID 1309; in the data active means activation above about 120%;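 further: reporter induced by TNF-alpha stimulation; 100% = median of stimulated DMSO wells and 0% = no signal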
# STAT1 act-2: counter-screen for STAT3 activators: STAT1 activation | shares compounds with STAT3 act-1 | NIH 3T3 STAT1-luciferase reporter, IFN-gamma, luminescence | activation (% of control), % at 5.7 µM | 13% of 1,200 active;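 active means activation above the solvent-only control well mean plus 3 SD, set per screening run, cut at about 120% in these data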;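 further: 100% = IFN-gamma with DMSO median signal so 100% means no change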
# Active calls of the source: *; · = not tested or not shown.
SMILES,STAT1 blocker,STAT3 act-1,APP 5'UTR act,STAT1 act-1,NF-kB expr up,STAT3 blocker,STAT3 act-2,NFkB act STAT3ct,STAT1 act-2
O=C(Nc1ccc(Nc2ccccc2)cc1)C1CC1,-7,91,29,107,1.5,13,·,·,·
CCC(=O)N/C(=N\OCc1ccc(F)cc1)c1nonc1NC(=O)CC,-2,107,0,101,1.2,-8,·,·,·
CC(C)Cc1cc(C(=O)Nc2cc(C(F)(F)F)ccc2Cl)no1,3,143*,17,98,1.1,-42,125,97,96
COc1ccccc1Nc1nc2ccccc2[nH]1,-9,89,46,108,1.7,18,·,·,·
CC1Oc2ccccc2OC1C(=O)Nc1ccccn1 (configuration not stated),7,156*,21,92,0.95,-64,144*,103,90
COc1ccc(C)cc1N(CC(=O)N/N=C/c1ccccc1C(=O)O)S(=O)(=O)c1ccccc1,-6,104,7,106,1.1,4,·,·,·
CNC(=S)N/N=C1\C(=O)c2cccc3cccc1c23,1,138*,9,99,1.2,-39,143*,116,111
CC(C)OC(=O)c1cccnc1N1CCN(c2cccc(Cl)c2)CC1,0,110,3,100,1.3,-8,·,·,·
COc1cccc(CC2(CO)CCCN(Cc3ccc4c(c3)OCCO4)C2)c1 (configuration not stated),9,91,-7,91,1.1,15,·,·,·
Nn1cnnc1N/N=C\c1ccc(-c2ccccc2[N+](=O)[O-])o1,-21,147*,13,118,0.68,-50,105,104,101
S=C1NC2(CCCC2)Nc2ccccc21,10,143*,4,89,1,-48,144*,100,93
CSc1ccc(/C=N/NC(=O)CNc2ccc3ccccc3c2)cc1,0,146*,19,100,0.7,-48,140*,107,98
Clc1ccc(C2=NN=C3COc4ccccc4N3C2)cc1,0,103,19,100,1.4,-3,·,·,·
CCN(CC)C(=O)C(C(=O)c1cccc([N+](=O)[O-])c1)n1cc(Cl)ccc1=O (configuration not stated),0,105,-18,99,1,1,·,·,·
CN=c1scc(-c2ccc(Br)cc2)n1C,-1,95,-9,101,1.4,9,·,·,·
CC1Cc2ccccc2N1Cc1cc(=O)n2ccsc2n1 (configuration not stated),1,146*,1,99,0.91,-44,152*,101,99
Cc1ccc(OCCN2C(=O)NC3(CCc4ccccc4C3)C2=O)cc1 (configuration not stated),-1,107,-11,101,1.1,-6,·,·,·
Cc1nc(/C(N)=N/OC(=O)Cc2ccccc2)no1,4,99,1,96,1.4,7,·,·,·
O=C1C2C3C=CC(C3)C2C(=O)N1CNc1ccccn1 (configuration not stated),-1,140*,28,101,1,-46,101,111,103
CCN(CC)S(=O)(=O)c1ccc(-c2nnc3sc4cccc(C)c4n23)cc1,4,148*,0,96,0.7,-54,160*,110,107
O=c1cc(-c2ccccc2)[nH]n1-c1nc2ccccc2[nH]1,-14,155*,7,113,1.1,-53,141*,157*,141*
Cc1ccc2[nH]cc(C(=O)NCc3cccs3)c(=O)c2c1,4,88,-8,91,0.74,16,·,·,·
CCOC(=O)c1cn2c(C)cccc2n1,0,100,17,99,1.1,2,·,·,·
Cc1nn(-c2ccc(Cl)cc2)c(N)c1C(O)(CSc1nccn1C)C(F)(F)F (configuration not stated),2,143*,9,99,1.4,-47,134*,103,100
O=C(COC(=O)c1ccc2c(c1)C(=O)N(Cc1ccncc1)C2=O)Nc1ccccc1[N+](=O)[O-],12,138*,5,89,1.1,-45,147*,107,96
SMILES,STAT1 blocker,STAT3 act-1,APP 5'UTR act,STAT1 act-1,NF-kB expr up,STAT3 blocker,STAT3 act-2,NFkB act STAT3ct,STAT1 act-2
O=C(NCC1CCCO1)c1ccc(COc2ccc(F)cc2)o1 (configuration not stated),-21,138*,-17,119,1,-44,99,103,98
CN(c1ccc(C(=O)Nc2ccc(CC#N)cc2)cc1)S(C)(=O)=O,-12,96,18,112,1.1,6,·,·,·
COc1ccc(/C=C/C(=O)c2cc(F)ccc2OC(=O)c2ccccc2C)cc1OC,1,143*,-97,100,2.6,-48,103,156*,102
CCOc1ccc(OCC)c(-c2c(=O)n(OCc3ccccc3Br)c3ccccc3[n+]2[O-])c1,3,95,2,97,0.67,11,·,·,·
COC(=O)c1n[nH]c2ccccc12,2,160*,3,98,1.3,-66,154*,102,95
COc1ccc(C)cc1N(C(=O)COc1ccccc1)c1nc2ccccc2s1,10,137*,4,91,0.97,-43,145*,101,101
O=C(CSc1nc2ccccc2[nH]1)N=Nc1c(O)[nH]c2ccccc12,-2,145*,12,101,0.91,-51,142*,108,105
O=C(O)c1nn(-c2cccc(Cl)c2)c(=O)cc1O,-4,102,-14,103,1.1,5,·,·,·
CC(=O)NCCC(=O)N1CCc2c([nH]c3ccccc23)C1c1cccc(C)c1 (configuration not stated),-6,147*,26,104,1.3,-50,144*,106,114
Cn1c2ccccc2c2ncn(CCCN3CCOCC3)c(=O)c21,5,140*,24,95,1.4,-42,154*,112,108
CC(C)CN1C(=S)SC(C)(C)C1n1oc(=O)n(-c2ccc(Cl)cc2)c1=O (configuration not stated),4,99,9,96,1.1,8,·,·,·
CCOC(=O)/C=C(\C)Nc1cc(C)nn1-c1ccccc1,-1,97,-14,102,1.2,8,·,·,·
CCC(CC)NC(=O)CCCSc1nc2ccccc2[nH]1,4,102,0,95,1.1,0,·,·,·

# Bioassay records as filed in PubChem BioAssay.
